One series is described as follows: dynamic light scattering. The series is classed as physicochemical. Conditions: DLS conc. 50 μM.
The target in a further series is T1, procaspase-3 (Homo sapiens, UniProt P42574).
T1 sequence (P42574 1-277): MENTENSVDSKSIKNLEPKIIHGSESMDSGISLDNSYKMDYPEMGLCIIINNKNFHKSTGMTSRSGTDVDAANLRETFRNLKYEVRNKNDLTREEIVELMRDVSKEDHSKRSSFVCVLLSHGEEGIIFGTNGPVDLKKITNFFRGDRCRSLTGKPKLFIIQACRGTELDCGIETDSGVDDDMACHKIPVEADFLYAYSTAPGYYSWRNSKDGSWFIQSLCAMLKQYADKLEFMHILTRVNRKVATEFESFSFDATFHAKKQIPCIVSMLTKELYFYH
In words: procaspase-3 self-activation assay. The series is classed as biochemical. Summed up:
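Known promiscuous enzyme-inhibiting aggregators (panel of six) were each tested for ability to activate wild-type procaspase-3. The self-activation assay is run at 37°C.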

For another series, the target named is T2, caspase-3 (Homo sapiens, UniProt P42574).
T2 sequence (P42574 29-175 limits assumed): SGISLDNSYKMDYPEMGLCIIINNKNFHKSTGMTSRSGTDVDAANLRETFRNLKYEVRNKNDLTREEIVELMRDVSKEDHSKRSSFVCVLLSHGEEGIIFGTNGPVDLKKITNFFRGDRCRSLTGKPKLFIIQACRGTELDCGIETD
T2 sequence (P42574 176-277 limits assumed): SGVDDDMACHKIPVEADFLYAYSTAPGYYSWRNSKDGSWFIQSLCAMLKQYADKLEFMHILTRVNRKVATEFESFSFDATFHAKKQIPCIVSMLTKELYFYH
Nature of the series: inhibition of mature caspase-3 by known aggregators. In kind it is biochemical.

Where “and” joins values, the source holds several entries; their conditions need not be identical. Equal values may be shown once.

Consider two compounds from paper PMC3253528 (Journal of the American Chemical Society, 2011).

Turning to `O=C1OC(c2cc(I)c(O)c(I)c2)(c2cc(I)c(O)c(I)c2)c2ccccc21` [TIPT, 3′,3″,5′,5″-tetraiodophenolpthalein], the “DLS Intensity” value is 3903.5 kcps and 3903.5 ± 1423.0 kcps in “dynamic light scattering” (25°C); 3933.2 ± 1369.0 kcps in “dynamic light scattering” (37°C). In addition, the Radius is 71.1 nm and 71.1 ± 8.6 nm in “dynamic light scattering” (25°C); 76.7 ± 7.8 nm in “dynamic light scattering” (37°C).
For the compound `Nc1c(/N=N/c2ccc(-c3ccc(/N=N/c4cc(S(=O)(=O)O)c5ccccc5c4N)cc3)cc2)cc(S(=O)(=O)O)c2ccccc12` [Congo red], the “activation of procaspase-3 by known aggregators” value at procaspase-3 is on record as “no activation”. At caspase-3, the “inhibition of mature caspase-3” value is recorded as “inhibited”.
